Measured values published in ChEMBL document CHEMBL4270630.

How the values were obtained:
Influenza A virus [1] = assay: Antiviral activity against Influenza A virus A/PR/8/34(H1N1) infected in MDCK cells assessed as reduction in virus-induced cytopathic effect after 3 days by microscopic method; assay type: functional, organism-based, A/Puerto Rico/8/1934(H1N1); conditions: Influenza A virus, A/Puerto Rico/8/1934(H1N1), MDCK, 72 h
In short: (§1)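 Semi-confluent MDCK cells were infected at an MOI of 0.0004 PFU/cell in Ultra-MDCK infection medium with 2 μg/mL TPCK-trypsin, together with compounds. After 3 days at 35 °C, CPE was scored by microscopy and confirmed by MTS formazan viability. EC50 is the concentration giving 50% inhibition of virus-induced CPE. Values are means of two to five independent tests.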

Influenza A virus [2] = assay: Antiviral activity against Influenza A virus A/PR/8/34(H1N1) infected in MDCK cells after 3 days by MTS assay; assay type: functional, organism-based, A/Puerto Rico/8/1934(H1N1); conditions: Influenza A virus, A/Puerto Rico/8/1934(H1N1), MDCK, 72 h; in short: as §1
Influenza A virus [3] = assay: Antiviral activity against Influenza A virus A/Virginia/ATCC3/2009(H1N1pdm) infected in MDCK cells assessed as reduction in virus-induced cytopathic effect after 3 days by microscopic method; assay type: functional, organism-based, Influenza A virus (A/Virginia/03/2009(H1N1)); conditions: 72 h; in short: as §1
Influenza A virus [4] = assay: Antiviral activity against Influenza A virus A/Virginia/ATCC3/2009(H1N1pdm) infected in MDCK cells after 3 days by MTS assay; assay type: functional, organism-based, Influenza A virus (A/Virginia/03/2009(H1N1)); conditions: 72 h; in short: as §1
H3N2 subtype [5] = assay: Antiviral activity against Influenza A virus A/HK/7/87(H3N2) infected in MDCK cells assessed as reduction in virus-induced cytopathic effect after 3 days by microscopic method; assay type: functional, organism-based; conditions: A/Hong Kong/7/1987(H3N2), 72 h; in short: as §1
H3N2 subtype [6] = assay: Antiviral activity against Influenza A virus A/HK/7/87(H3N2) infected in MDCK cells after 3 days by MTS assay; assay type: functional, organism-based; conditions: A/Hong Kong/7/1987(H3N2), 72 h; in short: as §1
Influenza B virus [7] = assay: Antiviral activity against Influenza B virus B/HK/05/72 infected in MDCK cells assessed as reduction in virus-induced cytopathic effect after 3 days by microscopic method; assay type: functional, organism-based; conditions: B/Hong Kong/05/1972, MDCK, 72 h; in short: as §1
Influenza B virus [8] = assay: Antiviral activity against Influenza B virus B/HK/05/72 infected in MDCK cells after 3 days by MTS assay; assay type: functional, organism-based; conditions: B/Hong Kong/05/1972, MDCK, 72 h; in short: as §1
[9] = (§2) Cytotoxicity against MDCK cells assessed as reduction in cell viability after 3 days by MTS assay; assay type: cell-based, Canis lupus familiaris; conditions: dog, MDCK cells
[10] = Cytotoxicity against MDCK cells assessed as alteration in cell morphology after 3 days by microscopic method; assay type: cell-based, Canis lupus familiaris; conditions: dog
In short: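 Mock-infected MDCK cells were treated with compounds in parallel with the antiviral assay, 3 days at 35 °C. MCC is the concentration causing minimal change in cell morphology by microscopy. CC50 is the 50% cytotoxic concentration by MTS formazan viability assay.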

Influenza A virus [11] = assay: Antiviral activity against Influenza A virus A/PR/8/34(H1N1) GFP-fused pseudotyped lentiviral particle expressing H1-HA/N1-NA infected in MDCK cells assessed as inhibition of pseudoparticle entry at 2 uM after 3 days by flow cytometry relative to control; assay type: functional; conditions: A/Puerto Rico/8/1934(H1N1), 72 h
In short: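 MDCK cells were seeded at 7500/well and one day later were exposed to compounds plus GFP lentiviral pseudoparticles bearing A/PR/8/34 H1-HA and N1-NA, with HA0 activated by trypsin. After 3 days the cells were trypsinized, fixed in paraformaldehyde and analysed for GFP by flow cytometry. Entry inhibition was taken as the reduction in GFP signal. Data are the mean ± SEM of four independent experiments.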

Influenza B virus [12] = assay: Antiviral activity against Influenza B virus B/Ned/537/05 infected in MDCK cells assessed as reduction in virus-induced cytopathic effect after 3 days by microscopic method; assay type: functional, organism-based; conditions: B/Ned/537/05, MDCK, 72 h
In short: (§3)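 Semi-confluent MDCK cells were infected at an MOI of 0.0004 PFU/cell in Ultra-MDCK infection medium with 2 μg/mL TPCK-trypsin, together with compounds. After 3 days at 35 °C, CPE was scored by microscopy and confirmed by MTS formazan viability. Values are means of two to five independent tests.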

Influenza B virus [13] = assay: Antiviral activity against Influenza B virus B/Ned/537/05 infected in MDCK cells after 3 days by MTS assay; assay type: functional, organism-based; conditions: B/Ned/537/05, MDCK, 72 h; in short: as §3
MDCK = assay: as §2; assay type: cell-based, Canis lupus familiaris; conditions: dog, mdck, 72 h
Human coronavirus 229E [14] = assay: Antiviral activity against Human coronavirus 229E infected in HEL299 cells assessed as reduction in virus induced cytopathic effect after 5 days by microscopic method; assay type: functional, organism-based; conditions: HEL 299, 120 h
In short: (§4)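 Confluent HEL 299 cells in medium with 2% FCS were exposed to HCoV-229E (100 CCID50/well) together with compounds and held for 5 days at 35 °C. EC50 (CPE reduction) and MCC (minimal morphology change) were determined by microscopy. SI is MCC/EC50.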

[15] = Cytotoxicity against HEL299 cells assessed as changes in cell morphology after 5 days by microscopic method; assay type: cell-based, HEL 299; conditions: human; in short: as §4
Human coronavirus 229E [16] = assay: Antiviral activity against Human coronavirus 229E infected in human A549 cells assessed as reduction in virus RNA level after 3 days by qRT-PCR method; assay type: functional; conditions: A549, 72 h
In short: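 Confluent A549 cells were infected with HCoV-229E in 2% FCS medium with compounds present. The inoculum was removed at 1 h and compounds were kept on at 35 °C. Supernatants were harvested at day 3, lysed at 75 °C for 10 min, and viral genome copies counted by one-step qRT-PCR.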

[17] = Cytotoxicity against human A549 cells assessed as changes in cell morphology after 3 days by microscopic method; assay type: cell-based
In short: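 Mock-infected A549 cells were incubated with compounds for 3 days. MCC is the concentration causing minimal change in cell morphology by microscopy.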

[18] = Selectivity index, ratio of MCC for HEL299 cells to EC50 for Human coronavirus 229E infected in HEL299 cells; assay type: toxicity, cell-based; conditions: read-out: Selectivity Index; in short: as §4

Q: Which EC50 (Influenza A virus [1]) does the source give for `CCCCCCCCO[C@@H]1[C@@H](OCCCCCCCC)[C@@H](OC)O[C@H](COCCOCCOCCOCCOCc2cn([C@H]3C(=O)N[C@@H]4Cc5ccc(c(Cl)c5)Oc5cc6cc(c5O)Oc5ccc(cc5Cl)[C@@H](O[C@@H]5O[C@H](CO)[C@@H](O)[C@H](O)[C@H]5NC(C)=O)[C@H]5NC(=O)[C@H](NC(O)[C@@H]6NC(=O)[C@@H](NC4=O)c4cc(O)cc(c4)Oc4cc3ccc4O)c3ccc(O)c(c3)-c3c(O)cc(O)cc3[C@H](C(=O)O)NC5=O)nn2)[C@H]1OCc1ccc(OC)cc1` (stereo not given in full) here?
A: 0.8 µM

Q: What about the EC50 (Influenza A virus [2]) of the same molecule?
A: 1.2 µM

Q: And the EC50 (Influenza A virus [3])?
A: 1.4 µM

Q: And the EC50 (Influenza A virus [4])?
A: < 0.8 µM

Q: And the EC50 (H3N2 subtype [5])?
A: 1.8 µM

Q: What about the EC50 (H3N2 subtype [6]) of the same molecule?
A: 1.2 µM

Q: What about the EC50 (Influenza B virus [7]) of the same molecule?
A: > 100 µM

Q: And the EC50 (Influenza B virus [8])?
A: > 100 µM

Q: And the CC50 at 72 h [9]?
A: 11 µM

Q: What about the MCC at 72 h [10] of the same molecule?
A: 20 µM

Q: And the inhibition at 2 µM (Influenza A virus [11])?
A: 54%

Q: Which EC50 (Influenza A virus [1]) does the source give for `CC(=O)N[C@H]1[C@H](O[C@@H]2c3ccc(c(Cl)c3)Oc3cc4cc(c3O)Oc3ccc(cc3Cl)C[C@H]3NC(=O)[C@H](NS(=O)(=O)c5ccc(C)cc5)c5ccc(O)c(c5)Oc5cc(O)cc(c5)[C@H](NC3=O)C(=O)N[C@H]4C(O)N[C@H]3C(=O)N[C@H]2C(=O)N[C@@H](C(=O)O)c2cc(O)cc(O)c2-c2cc3ccc2O)O[C@H](CO)[C@@H](O)[C@@H]1O` (stereo not given in full) here?
A: 9 µM

Q: What about the EC50 (Influenza A virus [2]) of the same molecule?
A: 11 µM

Q: And the EC50 (Influenza A virus [3])?
A: 30 µM

Q: And the EC50 (Influenza A virus [4])?
A: 32 µM

Q: What about the EC50 (H3N2 subtype [5]) of the same molecule?
A: 41 µM

Q: What about the EC50 (H3N2 subtype [6]) of the same molecule?
A: 19 µM

Q: And the EC50 (Influenza B virus [12])?
A: 11 µM

Q: And the EC50 (Influenza B virus [13])?
A: 12 µM

Q: And the CC50 (MDCK)?
A: > 100 µM

Q: And the MCC at 72 h [10]?
A: 100 µM

Q: And the EC50 (Human coronavirus 229E [14])?
A: 5.2 µM

Q: And the MCC at 120 h [15]?
A: ≥ 100 µM

Q: And the EC90 (Human coronavirus 229E [16])?
A: 4.9 µM

Q: And the EC99 (Human coronavirus 229E [16])?
A: 10 µM

Q: And the MCC at 72 h [17]?
A: > 50 µM

Q: And the selectivity ratio [18]?
A: 19

Q: What does the source list for `CCCCCCS(=O)(=O)N[C@H]1C(=O)N[C@@H]2Cc3ccc(c(Cl)c3)Oc3cc4cc(c3O)Oc3ccc(cc3Cl)[C@@H](O[C@@H]3O[C@H](CO)[C@@H](O)[C@H](O)[C@H]3NC(C)=O)[C@H]3NC(=O)[C@H](NC(O)[C@@H]4NC(=O)[C@@H](NC2=O)c2cc(O)cc(c2)Oc2cc1ccc2O)c1ccc(O)c(c1)-c1c(O)cc(O)cc1[C@H](C(=O)O)NC3=O` (stereo not given in full)?
A: EC50 (Influenza A virus [1]): 8.6 µM; EC50 (Influenza A virus [2]): 9.6 µM; EC50 (Influenza A virus [3]): 8.9 µM; EC50 (Influenza A virus [4]): 9.1 µM; EC50 (H3N2 subtype [5]): 8.3 µM; EC50 (H3N2 subtype [6]): 8.9 µM; EC50 (Influenza B virus [12]): 8.9 µM; EC50 (Influenza B virus [13]): 10.3 µM; CC50 (MDCK): 54 µM; MCC at 72 h [10]: 100 µM; EC50 (Human coronavirus 229E [14]): 1.5 µM; MCC at 120 h [15]: 20 µM; selectivity ratio [18]: 11
